Screening data (PubChem)
Hits are enriched below; roughly 4.2% of the tested compounds scored in any of these assays.
hERG protect: hERG rescue from dofetilide block, primary screen, cell-based, CHO-hERG, FluxOR thallium flux, dofetilide IC70; Voltage-gated inwardly rectifying potassium channel KCNH2 (Homo sapiens), Q12809; activation (rescue from dofetilide block), less the hit threshold, % at 10 µM; AID 1511, 2009; 310,000 compounds, 0.51% hits; dofetilide IC70 present;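 active means activation above the mean of controls blocked by dofetilide plus 5 SD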;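 further: thallium influx through hERG after potassium depolarization seen as dye fluorescence rise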
KCNQ1 inh: inhibitors of human KCNQ1 channel, primary screen, cell-based, thallium flux, high-throughput; Potassium voltage-gated channel subfamily KQT member 1 (Homo sapiens), P51787; CHO-K1 KCNQ1, FluxOR thallium flux fluorescence; hits give high values; B-score at 10 µM; 310,000 compounds, 1.3% hits;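 active means compounds whose thallium flux B-score, printed positive for inhibition, exceeds three library SD while starting fluorescence stays within three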;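 further: channel opened by potassium depolarization with thallium stimulus after 20 min compound exposure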
AI-2 QS mod: Vibrio harveyi AI-2 quorum sensing modulators, primary screen, JMH597 strain, luminescence/OD600 ratio. AID 2094, 2009. Vibrio harveyi JMH597 AI-2 luminescence/OD600 ratio, 9 h; hits give low values; strain lacks LuxN and CqsS sensors; 0 = neutral-control median. activity change, % at 7.5 µM. 300,000 compounds, 0.4% hits; in the data active means activity change below about -75%, passing the limit was not always enough;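 further: luminescence divided by OD600 gain over 9 h not by final OD600 alone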
KCC2 mod: KCC2 cotransporter modulators, thallium flux, primary screen, cell-based, HEK293 KCC2, FluoZin-2 fluorescence, MLSMR. Solute carrier family 12 member 5 (Homo sapiens), Q9H2X9. KCC2 cells, thallium flux FluoZin-2 fluorescence. B-score of Tl+ flux slope (higher = more flux/activation; lower = inhibition) at 10 µM. 190,000 compounds, 2.2% hits. AID 1456, 2008;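 active means thallium flux slope and its plate-corrected score both differing from the plate sample mean at a set confidence after two filtering rounds, in either direction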;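 further: slope of fluorescence scaled to starting intensity during 10 to 20 s after thallium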
SUMO Mot1 rescue: yeast Mot1-301 growth rescue at high temperature, primary screen, SUMOylation pathway inhibitor project, S. cerevisiae, ATP luminescence, 38.5C; 320,000 compounds, 1% hits; S. cerevisiae Mot1-301 growth rescue; percent above DMSO median, 100 means doubled; AID 2716, 2010; growth rescue, % at 18.8 µM;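 active means every valid replicate shows activation above 250% relative to neutral control wells; inactive means the rest, any valid replicate at or below 250%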;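 further: OY570 slx delta 5 strain wells were the positive control but not used for scaling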
KCNQ1 pot: potentiators or activators of KCNQ1 channel, primary screen, cell-based, thallium flux, high-throughput | 310,000 compounds, 0.35% hits | AID 2648, 2010 | CHO-K1 KCNQ1, thallium flux FluxOR fluorescence; hits give high values | Potassium voltage-gated channel subfamily KQT member 1 (Homo sapiens), P51787 | B-score at 10 µM;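 active means fluorescence ratio B-score, a plate-corrected score, at least three library SD, with initial intensity B-score within 5 SD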
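Assay system: stable KCNQ1 CHO-K1 line; medium: assay buffer, equal DMSO in all wells; timing: 90 min dye loading and 20 min compound exposure, both at room temperature; technique: kinetic FluxOR thallium fluorescence, 10-s 1-Hz baseline, 110-s post-stimulus read; read-out basis: B score of baseline-normalized fluorescence ratio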
KCNQ1 block val: KCNQ1 potassium channel inhibitors, confirmation, cell-based, Tl flux, duplicate; shares compounds with KCNQ1 inh; KCNQ1 cell line, FluxOR thallium flux fluorescence; inhibition, % at 10 µM; 1,600 compounds, 93% hits; AID 588353, 2011;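 active means primary screen active, with duplicate mean exceeding buffer control mean plus 3 SD of buffer wells, cut at about 28% in these data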;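 further: 0% = buffer control ratio and 100% = XE991 inhibitor control ratio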
CHO KCNQ1 ctr: thallium flux effects in parental CHO cells, counter-screen for KCNQ1 inhibitor project, cell-based, Tl flux | fluorescence ratio (Tl flux) at 10 µM | 1,600 compounds, 21% hits | shares compounds with KCNQ1 inh | parental CHO-K1, FluxOR thallium flux fluorescence ratio; hits give low values; zero means no signal rise above baseline | AID 588366, 2011;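 active means mean of duplicate thallium-flux fluorescence ratios in parental host cells more than 5 SD below the buffer control mean, cut at about 0.38 in these data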;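 further: ratio is peak minus minimum fluorescence divided by baseline fluorescence; actives read low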
KCNQ1 APC inh: KCNQ1 channel inhibitors, confirmation, orthogonal assay, cell-based, automated electrophysiology. shares compounds with KCNQ1 inh. KCNQ1-CHO cells, automated patch clamp current. calls only at 10 µM. 490 compounds, 20% hits. AID 624120, 2012;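 active means KCNQ1 current drop exceeding 3 SD of negative control wells, seen in both duplicate runs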;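 further: steady state current during a 2 s step from -80 to +40 mV; negative values mean current inhibition and positive values mean potentiation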
KCNQ2 inh: KCNQ2 channel inhibition, selectivity assay for KCNQ1 inhibitor project, cell-based; shares compounds with KCNQ1 inh; KCNQ2 cells, FluxOR thallium flux fluorescence; inhibition, % at 10 µM; 1,600 compounds, 71% hits;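 active means mean percent inhibition of the KCNQ2 thallium signal more than 5 SD above the buffer-only control wells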;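 further: KCNQ2 expressed in CHO cells; 0% = buffer control wells and 100% = XE-991 inhibitor control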
Target sequence (O88943 whole entry, looked up): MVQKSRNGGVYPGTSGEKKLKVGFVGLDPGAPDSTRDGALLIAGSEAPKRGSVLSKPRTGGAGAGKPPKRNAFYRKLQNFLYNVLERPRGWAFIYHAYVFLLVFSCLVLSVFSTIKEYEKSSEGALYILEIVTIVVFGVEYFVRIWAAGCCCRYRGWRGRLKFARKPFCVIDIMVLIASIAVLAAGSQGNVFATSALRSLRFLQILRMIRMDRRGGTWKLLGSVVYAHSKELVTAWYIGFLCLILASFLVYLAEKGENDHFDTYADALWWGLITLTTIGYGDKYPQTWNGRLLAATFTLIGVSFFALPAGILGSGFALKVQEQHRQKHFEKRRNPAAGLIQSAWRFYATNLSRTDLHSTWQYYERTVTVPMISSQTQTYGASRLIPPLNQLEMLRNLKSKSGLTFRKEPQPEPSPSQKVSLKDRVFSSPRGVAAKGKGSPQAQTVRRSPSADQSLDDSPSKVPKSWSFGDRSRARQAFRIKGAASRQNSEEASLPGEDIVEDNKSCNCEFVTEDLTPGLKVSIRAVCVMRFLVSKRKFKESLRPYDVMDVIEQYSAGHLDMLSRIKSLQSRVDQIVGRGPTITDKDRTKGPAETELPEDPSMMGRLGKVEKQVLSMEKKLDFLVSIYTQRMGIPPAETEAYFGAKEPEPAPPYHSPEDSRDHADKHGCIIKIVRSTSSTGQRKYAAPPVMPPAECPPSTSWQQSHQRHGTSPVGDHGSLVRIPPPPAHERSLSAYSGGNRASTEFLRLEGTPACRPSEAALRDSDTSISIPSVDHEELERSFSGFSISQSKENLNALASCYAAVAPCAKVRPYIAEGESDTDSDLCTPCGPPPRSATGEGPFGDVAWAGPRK
KCNQ1-KCNE1 inh: KCNQ1/KCNE1 channel inhibition, selectivity assay for KCNQ1 inhibitor project, CHO-K1 cells, thallium flux, FluxOR; shares compounds with KCNQ1 inh; FluxOR thallium flux fluorescence; inhibition, % at 10 µM; 1,600 compounds, 77% hits;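 active means mean percent inhibition of duplicate wells above the buffer-only control mean plus 3 SD of those controls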;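 further: 0% = buffer only wells and 100% = XE-991 inhibitor control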
An asterisk follows results filed as active; i = inactive; nt = no result shown; + = active, no number.

SMILES	hERG protect	KCNQ1 inh	AI-2 QS mod	KCC2 mod	SUMO Mot1 rescue	KCNQ1 pot	KCNQ1 block val	CHO KCNQ1 ctr	KCNQ2 inh	KCNQ1-KCNE1 inh	others
O=C(Cc1ccccc1)NC1CCN(Cc2ccccc2)CC1	-2.1	i	9.8	0.082	163.7	i	nt	nt	nt	nt
CCC1(c2ccc(F)cc2)NC(=O)N(CC(=O)NCc2ccc(F)cc2)C1=O (stereo not given)	-7.3	i	-38.7	nt	65.6	i	nt	nt	nt	nt
CCCCCNC(=O)c1cccc(S(=O)(=O)N2CC3(C)CC2CC(C)(C)C3)c1 (stereo not given)	-12.9	7*	20.8	nt	-18.1	i	86.5*	0.501	i	87.5%*
Cn1c(=O)c2[nH]c(-c3ccccc3)c(O)c2n(C)c1=O	-11.5	7*	3.1	-0.992	-9.8	i	45.0*	0.394	i	91.0%*
COc1ccc(NC(=O)CN(C)C(=O)C2CCCO2)cc1 (stereo not given)	nt	nt	nt	nt	1.7	nt	nt	nt	nt	nt
O=[N+]([O-])c1ccc2nc(SCc3ccccc3Cl)sc2c1	-19.9	15*	1.6	nt	-11.2	i	106.5*	0.423	117.3%*	115.5%*	KCNQ1 APC inh=i
CC(=O)c1cccc(NC(=O)N2CCCC2C(=O)NCc2ccc3c(c2)OCO3)c1 (stereo not given)	-7.3	7*	9.7	nt	-13.1	i	0.0	0.482	i	i
O=S(=O)(Nc1c(O)ccc2ccccc12)c1ccc(F)cc1	-21.3	10*	7.2	nt	-10.0	i	42.5*	0.642	i	55.0%*
COc1cccc(Nc2nc(NCC3CCCO3)c3ccccc3n2)c1 (stereo not given)	-29.7	6*	12.7	-1.14	18.2	i	81.5*	0.456	105.0%*	152.5%*
CCn1c(=O)c(=O)[nH]c2cc(C(=O)NC(C)c3ccc(S(N)(=O)=O)cc3)ccc21 (stereo not given)	-6.8	i	11.5	nt	2.6	i	nt	nt	nt	nt
C/C(CC(=O)Nc1ccc(F)cc1)=N\NC(=O)COc1ccccc1	-4.1	i	21.1	-0.028	5.5	i	nt	nt	nt	nt
CC(C)(C)C(=O)Nc1ccc(NC(=O)C(C)(C)C)cc1	-13.9	i	23.8	-1.28	12.2	i	nt	nt	nt	nt
COc1ccc(-c2nc3cc(C)ccn3c2NCc2ccc3c(c2)OCO3)cc1	-25.4	7*	10.7	-0.637	1.5	i	98.5*	0.464	88.7%*	135.5%*	KCNQ1 APC inh=i
